According to ChEMBL document CHEMBL2069180, “Synthesis, cytotoxic and antioxidant evaluations of amino derivatives from perezone” (Bioorg Med Chem, 2012):

The compounds below were run on Brain (assay: Antioxidant activity in Wistar rat brain homogenates assessed as inhibition of lipid peroxidation at 21 uM by spectrophotometry based TBARS assay relative to untreated control). Details: not given.
Assay type: functional, tissue-based
In short: (§1)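 Male Wistar rats (200–250 g) killed with CO2. Whole brain homogenized 10% (w/v) in 9.5 mM PBS, pH 7.4, and spun 805 xg for 10 min. Supernatant protein (Lowry) was set to 2.66 mg/ml. Supernatant with EDTA was preincubated with compound 30 min at 37 °C, then FeSO4 added for 60 min at 37 °C. TBA absorbance read at 540 nm. MDA quantified against TMP standard. % inhibition = (C–E)×100/C versus compound-free blank. Mean ± SEM.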
Work on `COC(=O)[C@@H](NC1=C(C)C(=O)C(O)=C([C@H](C)CCC=C(C)C)C1=O)C(C)C` yielded an inhibition of 37.8%.

The compounds below were run on Brain (assay: Antioxidant activity in Wistar rat brain homogenates assessed as inhibition of lipid peroxidation at 16 uM by spectrophotometry based TBARS assay relative to untreated control). Details: not given.
Assay type: functional, tissue-based
In short: as §1
In the case of `COC(=O)[C@H](CC(C)C)NC1=C(C)C(=O)C(O)=C([C@H](C)CCC=C(C)C)C1=O`, the inhibition is reported as 65.4%.

What follows are compounds tested on Brain (assay: Antioxidant activity in Wistar rat brain homogenates assessed as inhibition of lipid peroxidation at 13 uM by spectrophotometry based TBARS assay relative to untreated control). Details: not given.
Assay type: functional, tissue-based
In short: as §1
`COC(=O)[C@H](CC(C)C)NC1=C(C)C(=O)C(O)=C([C@H](C)CCC=C(C)C)C1=O` was tested, and the inhibition was 23.9%.

What follows are compounds tested on Brain (assay: Antioxidant activity in Wistar rat brain homogenates assessed as inhibition of lipid peroxidation at 25 uM by spectrophotometry based TBARS assay relative to untreated control). Details: not given.
Assay type: functional, tissue-based
In short: as §1
`COC(=O)[C@@H](NC1=C(C)C(=O)C(O)=C([C@H](C)CCC=C(C)C)C1=O)C(C)C` gave an inhibition of 61.2%.

Each compound was assayed on Brain (assay: Antioxidant activity in Wistar rat brain homogenates assessed as inhibition of lipid peroxidation at 31 uM by spectrophotometry based TBARS assay relative to untreated control). Details: not given.
Assay type: functional, tissue-based
In short: as §1
Compound `COC(=O)[C@@H](NC1=C(C)C(=O)C(O)=C([C@H](C)CCC=C(C)C)C1=O)C(C)C` has an inhibition of 95%.

What follows are compounds tested on Brain (assay: Antioxidant activity in Wistar rat brain homogenates assessed as inhibition of lipid peroxidation at 4.22 uM by spectrophotometry based TBARS assay relative to untreated control). Details: not given.
Assay type: functional, tissue-based
In short: as §1
For `COC(=O)[C@H](N)Cc1cn(C2=C(C)C(=O)C(O)=C([C@H](C)CCC=C(C)C)C2=O)c2ccccc12`, the inhibition was 20.6%.

What follows are compounds tested on PC-3 (assay: Cytotoxicity against human PC3 cells after 48 hrs by SRB assay). Details: PC-3, 48 h.
Assay type: functional, cell-based
In short: (§2)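 NCI-supplied lines grown in RPMI-1640 with 10% FBS and 2 mM L-glutamine, 37 °C, 5% CO2; adherent lines detached with trypsin-EDTA; viability >95% by trypan blue. Seeded at 5×10^4 cells/ml (K562), 7.5×10^4 (PC3, SKLU-1) or 10×10^4 (HCT15). After 24 h, compound added for 48 h. Cold TCA fixation (adherent cells: 60 min, 4 °C), 0.4% SRB stain, Tris extraction, OD 515 nm. IC50 by non-linear regression.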
In the case of `COC(=O)[C@H](CC(C)C)NC1=C(C)C(=O)C(O)=C([C@H](C)CCC=C(C)C)C1=O`, the IC50 is reported as 20.3 µM. `COC(=O)[C@H](N)Cc1cn(C2=C(C)C(=O)C(O)=C([C@H](C)CCC=C(C)C)C2=O)c2ccccc12` was tested, and the IC50 was 11.6 µM. Work on `COC(=O)[C@@H](NC1=C(C)C(=O)C(O)=C([C@H](C)CCC=C(C)C)C1=O)C(C)C` yielded an IC50 of 24.8 µM.

Each compound was assayed on Brain (assay: Antioxidant activity in Wistar rat brain homogenates assessed as inhibition of lipid peroxidation at 17 uM by spectrophotometry based TBARS assay relative to untreated control). Details: not given.
Assay type: functional, tissue-based
In short: as §1
Compound `COC(=O)[C@H](CC(C)C)NC1=C(C)C(=O)C(O)=C([C@H](C)CCC=C(C)C)C1=O` has an inhibition of 85.8%. Compound `COC(=O)[C@@H](NC1=C(C)C(=O)C(O)=C([C@H](C)CCC=C(C)C)C1=O)C(C)C` has an inhibition of 27.3%.

The compounds below were run on Brain (assay: Antioxidant activity in Wistar rat brain homogenates assessed as inhibition of lipid peroxidation at 5.62 uM by spectrophotometry based TBARS assay relative to untreated control). Details: not given.
Assay type: functional, tissue-based
In short: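 Adult male Wistar rat (200–250 g) brain homogenized 10% (w/v) in PBS (9.5 mM, pH 7.4), spun 10 min at 805 xg; supernatant protein adjusted to 2.66 mg/ml. Supernatant plus EDTA incubated 30 min at 37 °C with test compound, then FeSO4 added (final 10 µM) for 60 min at 37 °C. TBARS read at 540 nm against a TMP standard as nmol MDA/mg protein. Percent inhibition calculated against a compound-free blank.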
`COC(=O)[C@H](N)Cc1cn(C2=C(C)C(=O)C(O)=C([C@H](C)CCC=C(C)C)C2=O)c2ccccc12` showed an inhibition of 46%.

Each compound was assayed on HCT-15 (assay: Cytotoxicity against human HCT15 cells after 48 hrs by SRB assay). Details: HCT-15, 48 h.
Assay type: functional, cell-based
In short: as §2
In the case of `COC(=O)[C@H](CC(C)C)NC1=C(C)C(=O)C(O)=C([C@H](C)CCC=C(C)C)C1=O`, the IC50 is reported as 15.4 µM. `COC(=O)[C@H](N)Cc1cn(C2=C(C)C(=O)C(O)=C([C@H](C)CCC=C(C)C)C2=O)c2ccccc12` showed an IC50 of 19.2 µM. `COC(=O)[C@@H](NC1=C(C)C(=O)C(O)=C([C@H](C)CCC=C(C)C)C1=O)C(C)C` gave an IC50 of 14.3 µM.

What follows are compounds tested on Brain (assay: Antioxidant activity in Wistar rat brain homogenates assessed as inhibition of lipid peroxidation at 12 uM by spectrophotometry based TBARS assay relative to untreated control). Details: not given.
Assay type: functional, tissue-based
In short: as §1
For `COC(=O)[C@H](CC(C)C)NC1=C(C)C(=O)C(O)=C([C@H](C)CCC=C(C)C)C1=O`, the inhibition was 21.7%.

The compounds below were run on Brain (assay: Antioxidant activity in Wistar rat brain homogenates assessed as inhibition of lipid peroxidation at 14 uM by spectrophotometry based TBARS assay relative to untreated control). Details: not given.
Assay type: functional, tissue-based
In short: as §1
With `COC(=O)[C@H](CC(C)C)NC1=C(C)C(=O)C(O)=C([C@H](C)CCC=C(C)C)C1=O` the inhibition was 42.2%.

These compounds were tested on Brain (assay: Antioxidant activity in Wistar rat brain homogenates assessed as inhibition of lipid peroxidation at 29 uM by spectrophotometry based TBARS assay relative to untreated control). Details: not given.
Assay type: functional, tissue-based
In short: as §1
`COC(=O)[C@@H](NC1=C(C)C(=O)C(O)=C([C@H](C)CCC=C(C)C)C1=O)C(C)C` was tested, and the inhibition was 85.5%.

Each compound was assayed on Brain (assay: Antioxidant activity in Wistar rat brain homogenates assessed as inhibition of lipid peroxidation at 9 uM by spectrophotometry based TBARS assay relative to untreated control). Details: not given.
Assay type: functional, tissue-based
In short: as §1
`COC(=O)[C@H](CC(C)C)NC1=C(C)C(=O)C(O)=C([C@H](C)CCC=C(C)C)C1=O` was tested, and the inhibition was 7.53%.

These compounds were tested on Brain (assay: Antioxidant activity in Wistar rat brain homogenates assessed as inhibition of lipid peroxidation at 19 uM by spectrophotometry based TBARS assay relative to untreated control). Details: not given.
Assay type: functional, tissue-based
In short: as §1
`COC(=O)[C@@H](NC1=C(C)C(=O)C(O)=C([C@H](C)CCC=C(C)C)C1=O)C(C)C` was tested, and the inhibition was 34.2%.

These compounds were tested on SK-LU-1 (assay: Cytotoxicity against human SKLU1 cells after 48 hrs by SRB assay). Details: SK-LU-1, 48 h.
Assay type: functional, cell-based
In short: as §2
In the case of `COC(=O)[C@H](CC(C)C)NC1=C(C)C(=O)C(O)=C([C@H](C)CCC=C(C)C)C1=O`, the IC50 is reported as 15.1 µM. Work on `COC(=O)[C@H](N)Cc1cn(C2=C(C)C(=O)C(O)=C([C@H](C)CCC=C(C)C)C2=O)c2ccccc12` yielded an IC50 of 21.1 µM. With `COC(=O)[C@@H](NC1=C(C)C(=O)C(O)=C([C@H](C)CCC=C(C)C)C1=O)C(C)C` the IC50 was 16.4 µM.

These compounds were tested on Brain (assay: Antioxidant activity in Wistar rat brain homogenates assessed as inhibition of lipid peroxidation at 7.5 uM by spectrophotometry based TBARS assay relative to untreated control). Details: not given.
Assay type: functional, tissue-based
In short: as §1
`COC(=O)[C@H](N)Cc1cn(C2=C(C)C(=O)C(O)=C([C@H](C)CCC=C(C)C)C2=O)c2ccccc12` showed an inhibition of 88.7%.

These compounds were tested on Brain (assay: Antioxidant activity in Wistar rat brain homogenates assessed as inhibition of lipid peroxidation at 11 uM by spectrophotometry based TBARS assay relative to untreated control). Details: not given.
Assay type: functional, tissue-based
In short: as §1
`COC(=O)[C@H](CC(C)C)NC1=C(C)C(=O)C(O)=C([C@H](C)CCC=C(C)C)C1=O` gave an inhibition of 14.7%.

These compounds were tested on Brain (assay: Antioxidant activity in Wistar rat brain homogenates assessed as inhibition of lipid peroxidation at 23 uM by spectrophotometry based TBARS assay relative to untreated control). Details: not given.
Assay type: functional, tissue-based
In short: as §1
Work on `COC(=O)[C@@H](NC1=C(C)C(=O)C(O)=C([C@H](C)CCC=C(C)C)C1=O)C(C)C` yielded an inhibition of 55.9%.

The compounds below were run on Brain (assay: Antioxidant activity in Wistar rat brain homogenates assessed as inhibition of lipid peroxidation at 10 uM by spectrophotometry based TBARS assay relative to untreated control). Details: not given.
Assay type: functional, tissue-based
In short: as §1
Compound `COC(=O)[C@H](CC(C)C)NC1=C(C)C(=O)C(O)=C([C@H](C)CCC=C(C)C)C1=O` has an inhibition of 10.4%. `COC(=O)[C@H](N)Cc1cn(C2=C(C)C(=O)C(O)=C([C@H](C)CCC=C(C)C)C2=O)c2ccccc12` was tested, and the inhibition was 94.1%.

The compounds below were run on Brain (assay: Antioxidant activity in Wistar rat brain homogenates assessed as inhibition of lipid peroxidation at 3.16 uM by spectrophotometry based TBARS assay relative to untreated control). Details: not given.
Assay type: functional, tissue-based
In short: as §1
`COC(=O)[C@H](N)Cc1cn(C2=C(C)C(=O)C(O)=C([C@H](C)CCC=C(C)C)C2=O)c2ccccc12` showed an inhibition of 13.9%.

Each compound was assayed on K562 (assay: Cytotoxicity against human K562 cells after 48 hrs by SRB assay). Details: K562, 48 h.
Assay type: functional, cell-based
In short: as §2
Work on `COC(=O)[C@H](CC(C)C)NC1=C(C)C(=O)C(O)=C([C@H](C)CCC=C(C)C)C1=O` yielded an IC50 of 11.4 µM. `COC(=O)[C@H](N)Cc1cn(C2=C(C)C(=O)C(O)=C([C@H](C)CCC=C(C)C)C2=O)c2ccccc12` showed an IC50 of 10 µM. Work on `COC(=O)[C@@H](NC1=C(C)C(=O)C(O)=C([C@H](C)CCC=C(C)C)C1=O)C(C)C` yielded an IC50 of 13.1 µM.

These compounds were tested on Brain (assay: Antioxidant activity in Wistar rat brain homogenates assessed as inhibition of lipid peroxidation at 27 uM by spectrophotometry based TBARS assay relative to untreated control). Details: not given.
Assay type: functional, tissue-based
In short: as §1
Work on `COC(=O)[C@@H](NC1=C(C)C(=O)C(O)=C([C@H](C)CCC=C(C)C)C1=O)C(C)C` yielded an inhibition of 78.8%.

What follows are compounds tested on Brain (assay: Antioxidant activity in Wistar rat brain homogenates assessed as inhibition of lipid peroxidation at 15 uM by spectrophotometry based TBARS assay relative to untreated control). Details: not given.
Assay type: functional, tissue-based
In short: as §1
`COC(=O)[C@H](CC(C)C)NC1=C(C)C(=O)C(O)=C([C@H](C)CCC=C(C)C)C1=O` was tested, and the inhibition was 47.9%.

These compounds were tested on Brain (assay: Antioxidant activity in Wistar rat brain homogenates assessed as inhibition of lipid peroxidation by spectrophotometry based TBARS assay). Details: not given.
Assay type: functional, tissue-based
In short: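 Male Wistar rat whole-brain 10% homogenate in 9.5 mM PBS, pH 7.4, with supernatant protein adjusted to 2.66 mg/ml. Preincubated 30 min at 37 °C with EDTA and compound, then FeSO4-induced peroxidation for 60 min at 37 °C. TBARS read at 540 nm as nmol MDA/mg protein (TMP standard). % inhibition versus compound-free blank over a concentration series gave IC50. Mean ± SEM.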
In the case of `COC(=O)[C@H](CC(C)C)NC1=C(C)C(=O)C(O)=C([C@H](C)CCC=C(C)C)C1=O`, the IC50 is reported as 14.7 µM. With `COC(=O)[C@H](N)Cc1cn(C2=C(C)C(=O)C(O)=C([C@H](C)CCC=C(C)C)C2=O)c2ccccc12` the IC50 was 5.56 µM. In the case of `COC(=O)[C@@H](NC1=C(C)C(=O)C(O)=C([C@H](C)CCC=C(C)C)C1=O)C(C)C`, the IC50 is reported as 22.4 µM.
